Measurements as given in ChEMBL document CHEMBL1125497, “Synthesis and anticonvulsant activity of enaminones” (J Med Chem, 1992).

Legend:
[1] = Antiepileptic activity in male CF1 mice 0.50 hours after oral administration measured in neurological toxicity (Tox) test at a dose of 6 mg/kg (no. of animals treated /protected); activity value is 0/4; format: functional, Mus musculus
[2] = Antiepileptic activity in male CF1 mice 4 hr after administration measured in subcutaneous pentylenetetrazole (scMet) test at a dose of 100 mg/kg (no. of animals treated /protected); activity value is 0/1; format: functional, Mus musculus
[3] = Antiepileptic activity in male CF1 mice 4 hr after oral administration measured in maximum electroshock seizure(MES) test at a dose of 10 mg/kg (no. of animals treated /protected); activity value is 3/4; format: functional, Mus musculus
[4] = Antiepileptic activity in male CF1 mice 2 hr after oral administration measured in maximum electroshock seizure(MES) test at a dose of 10 mg/kg (no. of animals treated /protected); activity value is 4/4; format: functional, Mus musculus
[5] = Antiepileptic activity in male CF1 mice 2 hr after oral administration measured in neurological toxicity (Tox) test at a dose of 10 mg/kg (no. of animals treated /protected); activity value is 0/4; format: functional, Mus musculus
Rattus norvegicus [6] = test: Per oral dose (20 mg/Kg) reducing rat corneal kindling 0.5 hr after administration.; format: functional
Procedure, shortened: (§1)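 Sprague-Dawley rats (85–95 g initial) were kindled with 4 s, 8 mA corneal stimulations (butacaine anesthesia) to 10 consecutive stage 5 seizures. After a vehicle shock and a 2-day shock-free period, test drug was given ip or po and a single shock applied at time of peak effect. Seizures were scored on a modified Racine 0–5 scale. ED50 is the dose reducing severity by 50% (Litchfield–Wilcoxon).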

[7] = Antiepileptic activity in male CF1 mice 1 hr after oral administration measured in maximum electroshock seizure(MES) test at a dose of 6 mg/kg (no. of animals treated /protected); activity value is 2/4; format: functional, Mus musculus
[8] = Antiepileptic activity in male CF1 mice 0.5 hr after oral administration measured in maximum electroshock seizure(MES) test at a dose of 50 mg/kg (no. of animals treated /protected); activity value is 4/4; format: functional, Mus musculus
[9] = Antiepileptic activity in male CF1 mice 1 hr after oral administration measured in maximum electroshock seizure(MES) test at a dose of 50 mg/kg; activity value is 3/4; format: functional, Mus musculus
Rattus norvegicus [10] = test: Per oral dose (75 mg/Kg) reducing rat corneal kindling 0.5 hr after administration.; format: functional; procedure, shortened: as §1
Rattus norvegicus [11] = test: Average seizure score for the rat cornea 0.5 hr after peroral administration of 75 mg/kg of compound; format: functional; settings: route oral; procedure, shortened: as §1
[12] = Antiepileptic activity in male CF1 mice 30 min after administration measured in maximum electroshock seizure(MES) test at a dose of 100 mg/kg (no. of animals treated /protected); activity value is 2/3; format: functional, Mus musculus
[13] = Antiepileptic activity in male CF1 mice 4 hr after oral administration measured in maximum electroshock seizure(MES) test at a dose of 50 mg/kg (no. of animals treated /protected); activity value is 2/4; format: functional, Mus musculus
Rattus norvegicus [14] = test: Per oral dose (60 mg/Kg) reducing rat corneal kindling 0.5 hr after administration.; format: functional; procedure, shortened: as §1
[15] = Antiepileptic activity in male CF1 mice 2 hr after oral administration measured in maximum electroshock seizure(MES) test at a dose of 50 mg/kg (no. of animals treated /protected); activity value is 2/4; format: functional, Mus musculus

SMILES | Activity [1] | Activity [2] | Activity [3] | Activity [4] | Activity [5] | Reduction (Rattus norvegicus [6]) | Activity [7] | Activity [8] | Activity [9] | Reduction (Rattus norvegicus [10]) | Average seizure score (Rattus norvegicus [11]) | Activity [12] | Activity [13] | Reduction (Rattus norvegicus [14]) | Activity [15]
COC(=O)C1C(=O)C=C(Nc2ccc(Cl)cc2)CC1C (stereo not given) | 0 | 0 | 3 | 4 | 0 | 40% | 2 |  |  |  |  |  |  |  | 
COC(=O)C1C(=O)C=C(NCc2ccccc2)CC1C (stereo not given) |  |  |  |  |  |  |  | 4 | 3 | 47% | 2.6 | 2 | 2 | 40% | 2
